Reference: ChEMBL document CHEMBL4017532, “Multifunctional Hybrid Compounds Derived from 2-(2,5-Dioxopyrrolidin-1-yl)-3-methoxypropanamides with Anticonvulsant and Antinociceptive Properties” (J Med Chem, 2017)
Active and inactive are the calls of the source.

Key:
Mus musculus [1] = assay: Anticonvulsant activity in Albino Swiss CD-1 mouse assessed as protection against 6 Hz current-induced seizure at 100 mg/kg, ip pretreated up to 2 hrs followed by 6 Hz current induction for 3 secs relative to control; type: functional
Mus musculus [2] = assay: Anticonvulsant activity in Albino Swiss CD-1 mouse assessed as protection against maximal electroshock-induced seizures by measuring time to peak effect at 100 mg/kg, ip pretreated up to 2 hrs followed by 50 Hz current induction for […]; type: functional
[3] = Neurotoxicity in ip dosed Albino Swiss CD-1 mouse assessed as induction of motor impairment measured up to 60 secs by chimney test; type: toxicity, organism-based; details: in vivo
How it was run: (§1)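 Acute neurological toxicity after ip dosing (1% Tween 80 suspension) was assessed in the mouse chimney test. TD50 with 95% confidence limits was derived by probit analysis. Protective index is TD50 from the chimney test divided by ED50 from the MES, scPTZ or 6 Hz test.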

Mus musculus [4] = assay: Protection index, ratio of TD50 for neurotoxicity in ip dosed Albino Swiss CD-1 mouse to ED50 for ip dosed Albino Swiss CD-1 mouse model of 6 Hz-induced siezures; how it was run: as §1
Mus musculus [5] = assay: Anticonvulsant activity in ip dosed Albino Swiss CD-1 mouse assessed as protection against 32 mA current-induced seizure treated up to 2 hrs prior to 6-Hz current induction measured at time to peak effect; type: functional; details: Swiss CD-1, ip
[6] = Retention time of the compound by LC-MS method
Liver [7] = assay: Drug level in human liver microsomes treated with 1-{1-[4-(3-Chlorophenyl)piperazin-1-yl]-3-methoxy-1-oxopropan-2-yl}pyrrolidine-2,5-dione preincubated for 5 mins followed by NADPH addition measured after 2 hrs by LC-MS method; type: ADME, microsome
Mus musculus [8] = assay: Analgesic activity in Albino Swiss CD-1 mouse assessed as increase in pain response latency administered at 150 mg/kg, ip treated up to 90 mins prior to tet by hot plate assay; type: functional, organism-based
How it was run: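 Male CD-1 mice, 18–25 g, 6–12 per group, given test agents as 1% aqueous Tween 80 suspension ip. Doses were 50, 100 or 150 mg/kg, with morphine hydrochloride at 4 mg/kg as reference. Mice were placed on the hot plate 15, 30, 45, 60 and 90 min after dosing, and latency to pain reaction was recorded.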

Mus musculus [9] = assay: Antiallodynic activity in oxaliplatin-induced Albino Swiss CD-1 mouse model of peripheral neuropathy assessed as elevation in pain sensitivity threshold at 100 mg/kg, ip administered 30 mins prior to oxaliplatin challenge relative to control; type: functional
How it was run: (§2)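 Male CD-1 mice, 18–25 g, that had developed oxaliplatin-induced tactile allodynia were dosed ip 30 min before testing. Doses were 25, 50 or 100 mg/kg, or 50, 100 or 150 mg/kg for the reference. Vehicle was 1% aqueous Tween 80. Paw-withdrawal force was measured by von Frey filaments. Data are mean ± SEM, analysed by repeated-measures ANOVA with Dunnett's test against oxaliplatin plus vehicle mice.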

Mus musculus [10] = assay: Anticonvulsant activity in Albino Swiss CD-1 mouse assessed as inhibition of pentylenetetrazole-induced seizures by measuring time to peak effect at 100 mg/kg, ip administered up to 2 hrs prior to PTZ induction measured for 30 mins; type: functional
Mus musculus [11] = assay: Antinociceptive activity in Albino Swiss CD-1 mouse assessed as inhibition of formalin-induced neurogenic pain response at 150 mg/kg, ip administered 30 mins before formalin injection measured up to 5 mins relative to control; type: functional; details: Swiss CD-1, ip
How it was run: (§3)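 Male CD-1 mice were given test agents ip 30 min before subcutaneous intraplantar formalin. Doses were 12.5, 25 or 50 mg/kg, or 100, 150 or 200 mg/kg for the reference. Vehicle was 1% Tween 80 at 10 mL/kg. Paw licking time was recorded in phase I (0–5 min) and phase II (15–30 min). Data are mean ± SEM of 8–10 mice, by Dunnett's test. ED50 was obtained by log-probit analysis with 95% confidence limits.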

Mus musculus [12] = assay: Antiallodynic activity in oxaliplatin-induced Albino Swiss CD-1 mouse model of peripheral neuropathy assessed as elevation in pain sensitivity threshold at 50 mg/kg, ip administered 30 mins prior to oxaliplatin challenge relative to control; type: functional; how it was run: as §2
Mus musculus [13] = assay: Antinociceptive activity in Albino Swiss CD-1 mouse assessed as inhibition of capsaicin-induced nociception by measuring time spent licking injected paw at 200 mg/kg, ip administered 30 mins mins prior to capsaicin challenge measured for 5 mins relative to control; type: functional; details: Swiss CD-1, ip
How it was run: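 Mice (male CD-1, 18–25 g) were pretreated ip 30 min before intraplantar capsaicin. Doses were 25, 50 or 100 mg/kg, or 100, 150 or 200 mg/kg for the reference. Vehicle was 1% Tween 80 at 10 mL/kg. Duration of nociceptive response was scored over 5 min after injection. Data are mean ± SEM of 8–10 mice, by one-way ANOVA with Dunnett's test against vehicle.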

Mus musculus [14] = assay: Antinociceptive activity in Albino Swiss CD-1 mouse assessed as inhibition of formalin-induced neurogenic pain response at 200 mg/kg, ip administered 30 mins before formalin injection measured up to 5 mins relative to control; type: functional; details: Swiss CD-1, ip; how it was run: as §3
Mus musculus [15] = assay: Antiallodynic activity in oxaliplatin-induced Albino Swiss CD-1 mouse model of peripheral neuropathy assessed as elevation in pain sensitivity threshold at 150 mg/kg, ip administered 30 mins prior to oxaliplatin challenge relative to control; type: functional; how it was run: as §2
Mus musculus [16] = assay: Antinociceptive activity in Albino Swiss CD-1 mouse assessed as inhibition of formalin-induced neurogenic pain response at 100 mg/kg, ip administered 30 mins before formalin injection measured up to 5 mins relative to control; type: functional; details: Swiss CD-1, ip; how it was run: as §3
Cytochrome P450 3A4 = Cytochrome P450 3A4 (Homo sapiens, UniProt P08684); assay: Inhibition of human CYP3A4 assessed as reduction in luciferin-PPXE conversion to D-luciferin at 12.5 to 25 uM by luminescence assay; type: ADME
How it was run: (§4)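 P450-Glo luminescence assays used recombinant human CYP3A4 or CYP2D6 with conversion of luciferin-PPXE to D-luciferin. Ketoconazole (CYP3A4) and quinidine (CYP2D6) served as reference inhibitors.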

Mus musculus [17] = assay: Anticonvulsant activity in Albino Swiss CD-1 mouse assessed as protection against maximal electroshock-induced seizures at 100 mg/kg, ip pretreated up to 2 hrs followed by 50 Hz current induction for […] relative to control; type: functional
Mus musculus [18] = assay: Protection index, ratio of TD50 for neurotoxicity in ip dosed Albino Swiss CD-1 mouse to ED50 for ip dosed maximal electroshock induced seizure Albino Swiss CD-1 mouse; how it was run: as §1
Mus musculus [19] = assay: Anticonvulsant activity in ip dosed Albino Swiss CD-1 mouse assessed as protection against maximal electroshock-induced seizures pretreated up to 2 hrs followed by 50 Hz current induction for […] measured at time to peak effect; type: functional; details: Swiss CD-1, ip
Liver [20] = assay: Drug level in human liver microsomes treated with 1-{1-[4-(3-Trifluoromethylphenyl)piperazin-1-yl]-3-methoxy-1-oxopropan-2-yl}pyrrolidine-2,5-dione preincubated for 5 mins followed by NADPH addition measured after 2 hrs by LC-MS method; type: ADME, microsome
Mus musculus [21] = assay: Anticonvulsant activity in Albino Swiss CD-1 mouse assessed as inhibition of pentylenetetrazole-induced seizures at 100 mg/kg, ip administered up to 2 hrs prior to PTZ induction measured after 30 mins relative to control; type: functional; set-up: scale not given: the % may be the effect or the level left
Cytochrome P450 2D6 = Cytochrome P450 2D6 (Homo sapiens, UniProt P10635); assay: Inhibition of human CYP2D6 assessed as reduction in luciferin-PPXE conversion to D-luciferin at 12.5 to 25 uM by luminescence assay; type: ADME; how it was run: as §4
Sequence of Cytochrome P450 2D6 (P10635 whole entry): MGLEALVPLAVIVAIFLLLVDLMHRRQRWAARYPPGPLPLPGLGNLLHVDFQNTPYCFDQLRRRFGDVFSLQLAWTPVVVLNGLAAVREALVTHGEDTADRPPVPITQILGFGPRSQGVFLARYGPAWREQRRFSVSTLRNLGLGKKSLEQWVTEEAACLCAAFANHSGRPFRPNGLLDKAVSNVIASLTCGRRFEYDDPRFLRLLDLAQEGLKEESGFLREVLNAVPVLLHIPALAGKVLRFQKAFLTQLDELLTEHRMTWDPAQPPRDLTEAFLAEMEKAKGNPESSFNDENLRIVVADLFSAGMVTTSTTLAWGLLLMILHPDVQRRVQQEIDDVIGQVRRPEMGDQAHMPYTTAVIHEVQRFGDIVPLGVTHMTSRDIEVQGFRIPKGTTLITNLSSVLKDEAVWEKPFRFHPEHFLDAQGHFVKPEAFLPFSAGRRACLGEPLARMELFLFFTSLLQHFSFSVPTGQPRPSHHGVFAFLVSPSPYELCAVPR

Sequence of Cytochrome P450 3A4 (P08684 whole entry): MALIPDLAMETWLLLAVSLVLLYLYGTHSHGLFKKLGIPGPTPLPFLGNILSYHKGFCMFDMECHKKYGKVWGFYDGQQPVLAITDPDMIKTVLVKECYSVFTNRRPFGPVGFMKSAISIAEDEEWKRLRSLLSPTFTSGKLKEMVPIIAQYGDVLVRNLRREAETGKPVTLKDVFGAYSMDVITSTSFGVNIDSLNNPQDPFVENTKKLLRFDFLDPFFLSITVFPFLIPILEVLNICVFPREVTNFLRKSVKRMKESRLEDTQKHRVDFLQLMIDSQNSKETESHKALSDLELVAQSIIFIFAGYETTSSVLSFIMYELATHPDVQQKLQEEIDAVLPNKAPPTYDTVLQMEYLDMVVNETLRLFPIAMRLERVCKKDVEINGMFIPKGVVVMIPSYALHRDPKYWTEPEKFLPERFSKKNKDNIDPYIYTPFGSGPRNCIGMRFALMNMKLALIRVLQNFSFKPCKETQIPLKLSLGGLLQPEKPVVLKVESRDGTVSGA

| Structure (SMILES) | Activity (Mus musculus [1]) | Time (Mus musculus [2]) [h] | TD50 at 1 min [3] [mg/kg] | Ratio TD50/ED50 (Mus musculus [4]) | ED50 (Mus musculus [5]) [mg/kg] | Retention time [6] [min] | other results |
| --- | --- | --- | --- | --- | --- | --- | --- |
| COCC(C(=O)N1CCN(c2cccc(Cl)c2Cl)CC1)N1C(=O)CCC1=O (stereo unspecified) | <=75% | 0.25 to 0.5 | 224 to 261 | 4.8 - 5.9 | 38 to 54.7 |  |  |
| COCC(C(=O)N1C=CN(c2cccc(Cl)c2)CC1)N1C(=O)CCC1=O (stereo unspecified) |  |  |  |  |  | 6.04 | Drug metabolism (Liver [7]): Metabolite_Detected |
| CCCC(CCC)C(=O)O [VALPROIC ACID] |  | 0.5 | 373 |  |  |  | Activity (Mus musculus [8]): inactive; Activity (Mus musculus [9]): 121%; Time (Mus musculus [10]): 0.5 h; inhibition in vivo at 150 mg/kg (Mus musculus [11]): 25.8%; Activity (Mus musculus [12]): 105%; inhibition in vivo at 200 mg/kg (Mus musculus [13]): 42.2%; inhibition in vivo at 200 mg/kg (Mus musculus [14]): 29.2%; Activity (Mus musculus [15]): 151.5%; inhibition in vivo at 100 mg/kg (Mus musculus [16]): 15.7% |
| COCC(C(=O)N1CCN(c2cccc(Cl)c2)CC1)N1C(=O)CCC1=O (stereo unspecified) | <=75% | 0.25 to 0.5 | 192 to 226 | 6.9 - 7.3 | 26.1 to 32.7 | 5.72 | inhibition (INH) (Cytochrome P450 3A4): Not Active; Activity (Mus musculus [17]): <=75%; Ratio TD50/ED50 (Mus musculus [18]): 2.4 - 2.6; ED50 (Mus musculus [19]): 79.7 to 87 mg/kg |
| COCC(C(=O)N1CCN(c2ccc(C)cc2)CC1)N1C(=O)CCC1=O (stereo unspecified) | <=75% | 0.25 | 204 | 9.6 | 21.1 |  |  |
| COCC(C(=O)N1CCN(c2ccc(Cl)cc2)CC1)N1C(=O)CCC1=O (stereo unspecified) | <=75% | 0.25 to 1 | 180 to 208 | 2.4 - 4.6 | 45.5 to 77 |  |  |
| COCC(C(=O)N1C=CN(c2cccc(C(F)(F)F)c2)CC1)N1C(=O)CCC1=O (stereo unspecified) |  |  |  |  |  | 6.33 | Drug metabolism (Liver [20]): Metabolite_Detected |
| COCC(C(=O)N1CCN(c2cccc(C(F)(F)F)c2)CC1)N1C(=O)CCC1=O (stereo unspecified) | <=75% |  |  |  |  | 6.08 | inhibition (INH) (Cytochrome P450 3A4): Not Active; Activity (Mus musculus [21]): 50%; inhibition (INH) (Cytochrome P450 2D6): Not Active |
| COCC(C(=O)N1CCN(c2ccc(F)cc2)CC1)N1C(=O)CCC1=O (stereo unspecified) | <=75% | 0.25 | 306 | 4.3 | 71.4 |  |  |
| COC[C@@H](NC(C)=O)C(=O)NCc1ccccc1 [LACOSAMIDE] |  | 0.5 | 33.7 | 5.3 | 6.4 |  | Ratio TD50/ED50 (Mus musculus [18]): 3.6; ED50 (Mus musculus [19]): 9.4 mg/kg |
